# Screening data (PubChem)
# Jurkat NFkB inh: inhibitors of induced NF-kB luciferase reporter, primary screen, TCR NF-kB activation inhibitor project, cell-based, luminescence, uHTS; AID 435003, 2010; Jurkat, PMA/ionomycin-induced NF-kB luciferase reporter; inhibition, % at 4 µM; 0.53% of 330,000 active; in the data active means inhibition above about 50%
# aDG glyco up: activators of alpha-DG glycosylation, primary screen, uHTS, Pro5-aDG cells, AlphaScreen; alpha-DG glycosylation AlphaScreen (IIH6); 0% Pro5, 100% B10-LARGE cell signal; activation, % at 10 µM; 0.22% of 360,000 active;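 active means activation of at least 8% versus controls, or a plate z-score of at least 8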;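 further: Pro5 are CHO cells carrying HIG-tagged alpha-DG that lacks glycosylation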
# MPTP inh: mitochondrial permeability transition pore inhibitors, primary screen, biochemical, isolated mouse mitochondria, absorbance; inhibition, % at 10 µM; Ca2+ swelling absorbance, 30 min; 1.4% of 360,000 active; AID 602449, 2012;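 active means inhibition of 50% or more, scaled per plate between neutral and stimulator controls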
# NR2E3 ag-1: NR2E3 agonists in two-hybrid cells, primary screen, cell-based, luminescence, CHO-S, Gal4-NCOR/VP16-NR2E3; Photoreceptor-specific nuclear receptor (Homo sapiens), Q9Y5X4; luciferase; inhibition of corepressor binding, % at 3.98 µM; 0.35% of 360,000 active; AID 602229, 2012;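 active means inhibition above the mean of all tested compounds plus 3 SD, cut at about 70% in these data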;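 further: higher means lower luciferase signal from less NR2E3 corepressor binding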
# Target sequence (Q9Y5X4 whole entry, looked up, the tested form may be a part): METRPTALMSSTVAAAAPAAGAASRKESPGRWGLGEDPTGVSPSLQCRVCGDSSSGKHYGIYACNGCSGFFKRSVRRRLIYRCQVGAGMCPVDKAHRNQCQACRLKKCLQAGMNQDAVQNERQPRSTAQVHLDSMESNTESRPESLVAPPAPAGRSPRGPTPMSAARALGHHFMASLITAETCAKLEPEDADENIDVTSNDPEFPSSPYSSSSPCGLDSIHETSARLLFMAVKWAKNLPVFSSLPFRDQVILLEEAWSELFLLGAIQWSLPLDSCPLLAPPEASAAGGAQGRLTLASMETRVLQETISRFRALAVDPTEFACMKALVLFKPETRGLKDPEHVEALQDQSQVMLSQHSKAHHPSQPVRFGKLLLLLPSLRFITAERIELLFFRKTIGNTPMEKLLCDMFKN
# 697 NFkB inh: inhibitors of PMA/ionomycin-induced NF-kB reporter, 697 cells, primary screen, B-cell NF-kB inhibitor project, cell-based, luminescence, uHTS; 697 B-cell NF-kB luciferase reporter, 16 h; inhibition, % at 4 µM; 0.33% of 330,000 active; in the data active means inhibition above about 35%
# NR2E3 ag-2: inhibitors of NR2E3-RetCOR corepressor binding, primary screen, NR2E3 agonist project, biochemical, TR-FRET, GST-NR2E3, biotin-RetCOR; Photoreceptor-specific nuclear receptor (Homo sapiens), Q9Y5X4; 1536-well; inhibition of corepressor binding, % at 4.78 µM; 0.12% of 320,000 active; AID 2300, 2010;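 active means percent inhibition above the cutoff of mean plus 3 SD of all tested compounds, set per screening campaign, cut at about 20% in these data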
#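 Material: NR2E3–RetCOR corepressor complex | Quantity: 1.35 nM GST-tagged NR2E3 final | Schedule: 5 h at 4 °C | Replication: Singlicate compound wells | Reagent: RetCOR corepressor, biotinylated, 7 nM | Controls: Biotin wells as high control, 0.6% DMSO wells as low control | Signal: TR-FRET, Eu(K)-anti-GST donor, streptavidin-D2 acceptor, ex 340, em 617/671 nm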
# aDG glyco conf: alpha-DG glycosylation enhancers, retest, confirmation, single concentration, Pro5-aDG cells. shares compounds with aDG glyco up. IIH6 AlphaLISA; scaled to LARGE-overexpressing B10 cells as 100%. activation, % at 10 µM (by protocol). 17% of 600 active. AID 651671, 2012;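 active means activation of at least 7% in one or more replicates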;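 further: cells exposed to compound for two days before detection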
# A number is an active result; 0 = inactive; - = no result given. Only some compounds are listed: those with a hit (about 2.4% of all), similar ones and a draw of the others.
SMILES,Jurkat NFkB inh,aDG glyco up,MPTP inh,NR2E3 ag-1,697 NFkB inh,NR2E3 ag-2,aDG glyco conf
O=C1CC(c2ccccc2)CC(=NCCO)/C1=C(\O)CCCN1C(=O)c2ccccc2C1=O (stereo unspecified),0,0,0,0,0,0,-
O=C(Nc1ccc(F)c(F)c1)c1ccc(F)c(S(=O)(=O)N2CCC3(CC2)OCCO3)c1,0,10.3,0,0,0,0,0
O=C(c1ccc([N+](=O)[O-])o1)N1CCN(c2nc3ccc(F)cc3s2)CC1,0,5.1,0,0,0,0,0
CCOc1ccc(NC(=O)c2ccc(F)c(S(=O)(=O)N3CCN(c4ccccn4)CC3)c2)cc1,0,5.0,0,0,0,0,2.1
Cc1cc(NCc2ccccn2)n2ncc(-c3ccc(Cl)cc3)c2n1,0,3.0,0,0,0,0,4.6
CC1CC1C(=O)Nc1nc(-c2ccccn2)cs1 (stereo unspecified),0,5.1,0,0,0,0,0
Cc1ccc(C)c(N2CCN(C(=O)Nc3ccc4c(c3)N(C)C(=O)CS4)CC2)c1,0,6.7,0,0,0,0,0
N#Cc1ccsc1NC(=O)c1cccc(-n2cnnn2)c1,0,11,0,0,0,0,7.1
CC(C)CN(C(=O)C1CCC1)c1c(N)n(Cc2ccccc2)c(=O)[nH]c1=O,0,0,0,0,0,-,-
CC1(C(=O)Nc2ccc3c(c2)OCCO3)CSCC(=O)N1C1CC1 (stereo unspecified),-,8.6,0,-,-,-,0
CCn1c(Cc2ccccc2)nnc1SCC(=O)Nc1cc(C)on1,0,43.9,0,0,0,0,0
Cc1ccc(-c2csc(Cc3nc(-c4cc5ccccc5oc4=O)cs3)n2)cc1,0,0,0,0,0,0,-
COc1ccc2c(Cl)c(-c3nnc(SCC(=O)c4ccccc4)n3C)sc2c1,0,4.3,0,0,0,0,0
Clc1ccc(-c2cc(C3CCNCC3)[nH]n2)cc1,0,6.9,0,0,0,0,0
Cn1c2ccccc2c(=O)c2c(=O)n(-c3ccccc3)c(C3CCCCC3)nc21,0,0,0,0,0,0,-
O=[N+]([O-])c1cc(-c2nc(-c3ccncc3)no2)cc([N+](=O)[O-])c1,0,8.7,0,0,0,0,0
Cc1ccc(S(=O)(=O)N2CCOCC2)cc1C(=O)NC1CCCCC1,0,50.0,0,0,0,0,0
O=C(N/N=C/c1cn(-c2cccs2)nc1-c1ccccc1)c1ccccc1Br,0,0,0,0,0,0,-
COc1ccc(-c2sc(NC(C)=O)nc2-c2ccccc2)cc1,0,0,0,0,0,0,-
O=C(c1cnn2c(C(F)F)cc(-c3ccccc3)nc12)N1CCc2ccccc21,0,0,0,0,0,0,-
Cc1nc(SCC(=O)NNC(=O)c2ccc(F)cc2)c2ccccc2n1,0,0,0,0,0,-,-
COCCNC(=S)N/N=C(\C)c1ccc(O)cc1,0,7.4,0,0,0,0,0
COCCCNCCOCCOc1ccc(C)cc1Br,0,0,0,0,0,0,-
CC(OC(=O)c1ccc(Cl)nc1)C(=O)NCc1ccc2c(c1)OCO2 (stereo unspecified),0,7.2,0,0,0,0,0
CC(C)Oc1ccc(OCCCN2CCCCCC2)cc1,0,5.2,0,0,0,0,13
SMILES,Jurkat NFkB inh,aDG glyco up,MPTP inh,NR2E3 ag-1,697 NFkB inh,NR2E3 ag-2,aDG glyco conf
Cc1cc(NC(=O)C2CCCN(S(=O)(=O)c3c(C)noc3C)C2)no1 (stereo unspecified),0,0,0,0,0,0,-
CC(C)N1CCc2c(sc(NC(=O)C3CCCCC3)c2C(N)=O)C1,0,8.2,0,0,0,0,0
COc1ccc(NC(=O)CCN=C2NS(=O)(=O)c3ccccc32)cc1S(=O)(=O)N(C)C,0,0,0,0,0,0,-
Cn1c(N)c(C(=O)Nc2ccccc2F)sc1=S,0,0,0,0,0,0,-
COc1ccc2[nH]cc(S(=O)(=O)c3ccc(C(C)C)cc3)c(=O)c2c1,0,0,0,0,0,0,-
Cc1noc(/C=C/N(C)C)c1S(=O)(=O)N1CCC(C(=O)Nc2ccc(Cl)cc2)CC1,0,8.6,0,0,0,0,0
NC(=NC(=O)c1ccc(OC(F)(F)F)cc1)c1ccc(C(F)(F)F)cn1,0,3.8,0,0,0,0,0
O=C(CSc1nncn1-c1cccnc1)N(c1ccccc1)c1ccccc1,0,0,0,0,0,0,-
COc1ccc(OC)c(C(=O)c2coc3ccc(O)c(CN(C)C)c23)c1,0,0,0,0,0,0,-
CC[C@]1(C(=O)OC)[C@H]2C(=O)N(C)C(=O)[C@H]2[C@H]2CN=C(SCc3ccc(C(=O)OC)cc3)N21,-,5.9,0,0,0,-,0
CCc1cc(CNC(=O)c2ccc3nc(Cc4ccc(OC)c(OC)c4)oc3c2)on1,0,8.2,0,0,0,0,0
C=C(C)c1cccc(C(C)(C)NC(=O)N2CCN(C(=O)OCC)CC2)c1,-,0,0,0,-,-,-
O=C(c1cc(COc2ccc(F)cc2Cl)on1)N1CCC(c2ccncc2)CC1,0,0,0,0,0,0,-
O=C(Nc1ccccc1Cl)c1cc(C2CCCN(C(=O)c3cccs3)C2)on1 (stereo unspecified),-,0,0,0,-,-,-
Cc1cccc(Sc2nc(-c3ccccc3)ccc2C#N)c1,0,0,0,0,0,0,-
O=C(CN1C(=O)C2CCCCC2C1=O)Nc1ccc(OC(F)F)c(Cl)c1 (stereo unspecified),0,0,0,0,0,0,-
Cc1cc(C)cc(NC(=O)C2CCCN(S(=O)(=O)c3c(C)noc3C)C2)c1 (stereo unspecified),0,3.1,0,0,0,0,0
CCCCOc1ccc(C(=O)Nc2cccc(C)n2)cc1,0,6.3,0,0,0,0,0
CCCNS(=O)(=O)c1ccc(OCC(=O)NCCC2=CCCCC2)cc1,0,9.1,0,0,0,0,0
Cc1cc(NC(=O)c2cc(-c3cccs3)on2)no1,0,0,0,0,0,0,-
CCOC(=O)C1CCCN(C(=O)Cn2nc(C)c3c(C)n(-c4ccccc4)nc3c2=O)C1 (stereo unspecified),0,9.8,0,0,0,0,0
